IDH1 R132H inh – inhibitors of IDH1 R132H reductase, primary screen, biochemical, plate reader, single point; Isocitrate dehydrogenase [NADP] cytoplasmic (Homo sapiens), O75874; diaphorase/resazurin fluorescence, 60 min; inhibition, % at 10 µM; hit rate 0.18% among 70,000; AID 624101, 2012; in the data active = inhibition above about 34%; inconclusive = no clear call, values can overlap the other calls; inactive = below about 11%;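 also: 0% = DMSO and 100% = no enzyme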
Target sequence (O75874 whole entry R132H): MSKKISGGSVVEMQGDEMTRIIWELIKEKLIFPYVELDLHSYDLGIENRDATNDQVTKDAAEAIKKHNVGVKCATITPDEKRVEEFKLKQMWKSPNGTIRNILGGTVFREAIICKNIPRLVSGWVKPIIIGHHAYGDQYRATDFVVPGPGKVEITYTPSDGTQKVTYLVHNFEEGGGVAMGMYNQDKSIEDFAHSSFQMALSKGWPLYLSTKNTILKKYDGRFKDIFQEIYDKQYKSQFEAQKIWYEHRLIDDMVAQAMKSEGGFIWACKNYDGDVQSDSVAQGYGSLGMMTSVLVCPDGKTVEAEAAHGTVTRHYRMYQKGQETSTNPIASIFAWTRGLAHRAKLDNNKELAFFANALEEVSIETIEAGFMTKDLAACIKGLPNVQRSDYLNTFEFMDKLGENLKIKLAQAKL
T cruzi growth-1 – T. cruzi intracellular proliferation inhibitors, primary screen, cell-based, beta-gal Tulahuen parasites, NIH3T3 host, luminescence | T. cruzi beta-gal in NIH3T3, GalScreen luminescence, 90 h | inhibition, % at 8.34 µM | hit rate 5.9% among 77,000 | AID 624255, 2012;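 active = mean inhibition above about 93%, with at least 55% of replicates each passing it, limit read from the data, passing the limit was not always enough; inconclusive = only one of those two conditions holds; inactive = neither condition holds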
KDM4C inh – inhibitors of GASC-1 (KDM4C) histone demethylase, primary screen, biochemical, single concentration HTS | GST-KDM4C 2-372, H3K9me3 peptide, LANCE TR-FRET | inhibition, % at 12.5 µM | AID 720574, 2013 | Lysine-specific demethylase 4C (Homo sapiens), Q9H3R0 | hit rate 0.15% among 96,000;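 active = mean replicate inhibition above about 25%, with at least 55% of replicates also reaching it, limit read from the data, passing the limit was not always enough; inconclusive = only one of those two conditions met; inactive = neither condition met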
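Test system: N-terminal GST-fused human GASC-1 (KDM4C) fragment, residues 2-372; quantity: GASC-1 enzyme at 10 nM final in reaction; dosing: single dose; schedule: 30 min demethylation and 1 h detection at room temperature; signal: LANCE TR-FRET, excitation 340 nm, emissions 618 and 671 nm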
Pf Dd2 growth – P. falciparum Dd2 growth inhibitors, primary screen, SYBR Green fluorescence, single dose replicates; 72 h; active compounds read low; activity change, % at 10 µM; hit rate 2.3% among 94,000; in the data active = activity change below about -80%; inconclusive = no clear call, values can overlap the other calls
T cruzi growth-2 – T. cruzi intracellular proliferation inhibitors, confirmation, cell-based, NIH3T3 host, beta-gal parasite, luminescence, cherry-pick | AID 651739, 2012 | inhibition, % at 8.35 µM | T. cruzi beta-gal in NIH3T3, GalScreen luminescence, 90 h | hit rate 72% among 5,600 | shares compounds with T cruzi growth-1;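 active = mean replicate inhibition above about 95% and at least 55% of replicates individually reaching it, limit read from the data; inconclusive = only one of the two criteria is met; inactive = neither criterion is met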
T cruzi growth-3 – inhibitors of intracellular T. cruzi replication, confirmation, NIH3T3 host cells, beta-gal parasites, cherry-pick, set 2 | shares compounds with T cruzi growth-1 | T. cruzi beta-gal in NIH3T3, GalScreen luminescence, 90 h | inhibition, % at 2.09 µM | hit rate 21% among 5,600;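 active = mean inhibition above about 95%, with at least 55% of replicates also reaching it, limit read from the data; inconclusive = meets just one of the two conditions; inactive = meets neither condition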;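 also: plate controls were neutral control median for no effect and positive control median for full effect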
NIH3T3 tox – cytotoxicity in mouse NIH/3T3 fibroblasts, confirmation, cytotoxicity control for T. cruzi proliferation inhibitor project, cell-based, cherry-pick, single point | shares compounds with T cruzi growth-1 | cytotoxicity (signal decrease), % at 8.35 µM | NIH/3T3 viability, CellTiter-Glo ATP luminescence, 90 h | hit rate 14% among 5,600;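 active = mean signal decrease across replicates above about 35% based on untreated-well scatter, with enough replicates individually passing, limit read from the data; inconclusive = no rule stated though some were filed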;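 also: 0% = median of neutral control wells and 100% = median of positive control wells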
NIH3T3 tox 2 – NIH/3T3 fibroblast cytotoxicity, confirmation, cytotoxicity control, cell-based, cherry-pick, single point, set 2; inhibition, % at 24.9 µM; AID 651744, 2012; shares compounds with T cruzi growth-1; hit rate 56% among 5,600; NIH/3T3 viability, CellTiter-Glo ATP luminescence, 90 h;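 active = mean loss of cell viability signal at or above a set limit, and enough replicates individually reaching it; inconclusive = meets only the mean limit or only the replicate share; inactive = meets neither condition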;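 also: 0% = median of neutral control wells and 100% = median of positive control wells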
Active calls of the source: *; ? = inconclusive; . = no result given. Hits are enriched below; roughly 5.9% of the tested compounds scored in any of these assays.

SMILES	IDH1 R132H inh	T cruzi growth-1	KDM4C inh	Pf Dd2 growth	T cruzi growth-2	T cruzi growth-3	NIH3T3 tox	NIH3T3 tox 2
COc1ccccc1NC(=O)N1CCCCN2[C@H](CO)[C@H](c3ccc(C#Cc4ccccc4)cc3)[C@H]2C1	.	58	-3	-79	.	.	.	.
COc1cccc(S(=O)(=O)N2CCCCN3[C@H](C2)[C@@H](c2ccc(C#CC(C)C)cc2)[C@@H]3CO)c1	.	81	0	-16	.	.	.	.
CNC[C@H]1Oc2cc(C#Cc3ccccn3)ccc2S(=O)(=O)N([C@@H](C)CO)C[C@@H]1C	11	101*	-1	-41	111*	93	4	4
CC(C)C#Cc1ccc([C@H]2[C@@H](CO)N3CCCCN(C(=O)NC(C)C)C[C@H]23)cc1	.	102*	0	-3	111*	87	0	49*
CCn1c(SCC(=O)Nc2cccc(C(F)(F)F)c2)nnc1-c1ccco1	0	.	.	.	.	.	.	.
COc1ccc(-c2nnc(SCC(=O)Nc3cc(OC)ccc3OC)n2-c2ccccc2C)cc1	0	.	.	.	.	.	.	.
C[C@@H]1CN([C@H](C)CO)S(=O)(=O)c2ccc(C#CCN(C)C)cc2O[C@H]1CN(C)Cc1ccccc1F	0	110*	8	-67	106*	87	61*	106*
O=C(Nc1cc(F)ccc1F)N1CCCCN2[C@H](C1)[C@H](c1ccc(-c3cncnc3)cc1)[C@@H]2CO	.	103*	0	23	6	9	-22	4
Cc1cccc(-c2ccc([C@@H]3[C@H]4CN(S(=O)(=O)c5cccc(C)c5)CCCCN4[C@H]3CO)cc2)c1	.	110*	0	-20	104*	115*	27	56*
O=C(Nc1cc(F)ccc1F)N1CCCCN2[C@@H](CO)[C@H](c3ccc(-c4cncnc4)cc3)[C@@H]2C1	.	98*	0	6	69	18	24	11
C[C@@H]1CCCCO[C@@H](CN(C)C(=O)Nc2ccccc2)[C@@H](C)CN([C@H](C)CO)C(=O)c2cc(NS(=O)(=O)c3ccc(Cl)cc3)ccc2O1	1	48	1	-7	.	.	.	.
C[C@H](O)C#Cc1ccc2c(c1)O[C@@H](CN(C)Cc1ccccn1)[C@H](C)CN([C@@H](C)CO)S2(=O)=O	.	5	3	-19	.	.	.	.
C[C@@H]1CCCCO[C@H](CN(C)C(=O)C2CCCCC2)[C@H](C)CN([C@H](C)CO)C(=O)c2cc(NC(=O)Nc3cccc4ccccc34)ccc2O1	.	117*	-1	-90*	105*	113*	-28	-18
C[C@H](CO)N1C[C@H](C)[C@@H](CN(C)C(=O)Nc2cc(F)ccc2F)Oc2cc(-c3cccc(F)c3)ccc2S1(=O)=O	-1	107*	0	-58	111*	88	25	32*
OC[C@H]1[C@H](c2ccc(C#CC3(O)CCCC3)cc2)[C@H]2CN(Cc3cccnc3)CCCCN21	.	85	0	-4	.	.	.	.
CO[C@H]1C[C@@H]2CC[C@@H](C)[C@@](O)(O2)C(=O)C(=O)N2CCCC[C@H]2C(=O)O[C@H]([C@H](C)C[C@@H]2CC[C@@H](O)[C@H](OC)C2)CC(=O)[C@H](C)/C=C(\C)[C@@H](O)[C@@H](OC)C(=O)[C@H](C)C[C@H](C)/C=C/C=C/C=C\1C	0	.	.	.	.	.	.	.
O=c1[nH]c(=S)c2c(n1N1CCOCC1)CCC2	0	.	.	.	.	.	.	.
C[C@@H]1CN([C@@H](C)CO)S(=O)(=O)c2ccc(C#CC3CC3)cc2O[C@H]1CN(C)C(=O)c1ccccc1	0	?	-1	-67	?	53	29	48*
C[C@H](CO)N1C[C@H](C)[C@H](CN(C)C(=O)Nc2ccc(C(F)(F)F)cc2)OCCCC[C@H](C)Oc2ccc(N(C)C)cc2C1=O	.	101*	-2	-65	106*	78	-4	39*
C[C@@H]1CCCCO[C@@H](CN(C)C(=O)Nc2ccc(F)cc2)[C@@H](C)CN([C@@H](C)CO)C(=O)c2cc(NC(=O)Nc3cccc4ccccc34)ccc2O1	.	89	0	-77	.	.	.	.
Nc1ncnc2c1c1nc3ccccc3nc1n2CCc1ccccc1	0	.	.	.	.	.	.	.
Cc1cccc(NC(=O)c2ccccc2NC(=O)COc2ccccc2Cl)c1C	1	.	.	.	.	.	.	.
COCC#Cc1cnc2c(c1)C(=O)N([C@@H](C)CO)C[C@@H](C)[C@H](CN(C)C(=O)C1CC1)O2	.	112*	-1	34	39	2	24	?
O=C(Nc1ccccc1F)N1CCCCN2[C@@H](CO)[C@@H](c3ccc(-c4cccnc4)cc3)[C@@H]2C1	.	78	0	-24	.	.	.	.
Cc1ccc(O)c(NC(=O)c2nc3ncccn3n2)c1	-1	.	.	.	.	.	.	.
SMILES	IDH1 R132H inh	T cruzi growth-1	KDM4C inh	Pf Dd2 growth	T cruzi growth-2	T cruzi growth-3	NIH3T3 tox	NIH3T3 tox 2
CCOc1ccc(NC(=O)C(C)Sc2nnnn2-c2ccccc2)cc1 (stereo unspecified)	-1	.	.	.	.	.	.	.
Cc1ccc(S(=O)(=O)Nc2ccc3c(c2)C(=O)N([C@H](C)CO)C[C@H](C)[C@H](CN(C)S(=O)(=O)c2ccc(Cl)cc2)OCCCC[C@@H](C)O3)cc1	.	?	15	-53	101*	85	26	21
C[C@H](CO)N1C[C@H](C)[C@@H](CN(C)C(=O)Nc2ccc3c(c2)OCO3)Oc2ncc(-c3cncnc3)cc2C1=O	5	104*	15	-1	15	-25	-6	8
COC(=O)Nc1sc(C)c(C)c1C(=O)NCc1cccnc1	1	.	.	.	.	.	.	.
Cc1cccc(S(=O)(=O)N2CCCCN3[C@H](C2)[C@@H](c2ccc(C#CC(C)C)cc2)[C@@H]3CO)c1	.	?	0	-34	101*	112*	47*	98*
CC(=O)N1CCCCN2[C@H](CO)[C@@H](c3ccc(-c4ccc(C)cc4)cc3)[C@@H]2C1	.	102*	1	32	74	18	41*	28*
CN(C)C(=O)c1cccc(-c2ccc([C@H]3[C@H](CO)N4CCCCN(C(=O)C5CCC5)C[C@@H]34)cc2)c1	.	102*	-1	6	99*	?	10	11
